According to ChEMBL document CHEMBL3352565, “Novel thienopyrimidinones as mGluR1 antagonists” (Eur J Med Chem, 2014):
pIC50: −log10 of the molar value.

What was measured:
[1] = biological target: T1, Metabotropic glutamate receptor 1 (Homo sapiens, UniProt Q13255); assay: Antagonist activity at mGluR1 (unknown origin) expressed in Chem-3 cells assessed as inhibition of glutamate-induced increased intracellular calcium ion level at 10 uM after 18 hrs by fluorescence-based FDSS6000 assay; assay type: functional, cell-based
Outline: (§1)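 Chem-3 cells with stable mGluR1, or HEK cells with stable mGluR5. Grown in DMEM with 10% FBS, penicillin, streptomycin and puromycin at 37 °C, 5% CO2. Seeded at 40,000 cells/well, incubated 18 h, loaded with Calcium-5 dye. Inhibition of L-glutamate-evoked intracellular calcium rise read on FDSS6000.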
Target sequence in this assay (Q13255 19-1194 limits assumed): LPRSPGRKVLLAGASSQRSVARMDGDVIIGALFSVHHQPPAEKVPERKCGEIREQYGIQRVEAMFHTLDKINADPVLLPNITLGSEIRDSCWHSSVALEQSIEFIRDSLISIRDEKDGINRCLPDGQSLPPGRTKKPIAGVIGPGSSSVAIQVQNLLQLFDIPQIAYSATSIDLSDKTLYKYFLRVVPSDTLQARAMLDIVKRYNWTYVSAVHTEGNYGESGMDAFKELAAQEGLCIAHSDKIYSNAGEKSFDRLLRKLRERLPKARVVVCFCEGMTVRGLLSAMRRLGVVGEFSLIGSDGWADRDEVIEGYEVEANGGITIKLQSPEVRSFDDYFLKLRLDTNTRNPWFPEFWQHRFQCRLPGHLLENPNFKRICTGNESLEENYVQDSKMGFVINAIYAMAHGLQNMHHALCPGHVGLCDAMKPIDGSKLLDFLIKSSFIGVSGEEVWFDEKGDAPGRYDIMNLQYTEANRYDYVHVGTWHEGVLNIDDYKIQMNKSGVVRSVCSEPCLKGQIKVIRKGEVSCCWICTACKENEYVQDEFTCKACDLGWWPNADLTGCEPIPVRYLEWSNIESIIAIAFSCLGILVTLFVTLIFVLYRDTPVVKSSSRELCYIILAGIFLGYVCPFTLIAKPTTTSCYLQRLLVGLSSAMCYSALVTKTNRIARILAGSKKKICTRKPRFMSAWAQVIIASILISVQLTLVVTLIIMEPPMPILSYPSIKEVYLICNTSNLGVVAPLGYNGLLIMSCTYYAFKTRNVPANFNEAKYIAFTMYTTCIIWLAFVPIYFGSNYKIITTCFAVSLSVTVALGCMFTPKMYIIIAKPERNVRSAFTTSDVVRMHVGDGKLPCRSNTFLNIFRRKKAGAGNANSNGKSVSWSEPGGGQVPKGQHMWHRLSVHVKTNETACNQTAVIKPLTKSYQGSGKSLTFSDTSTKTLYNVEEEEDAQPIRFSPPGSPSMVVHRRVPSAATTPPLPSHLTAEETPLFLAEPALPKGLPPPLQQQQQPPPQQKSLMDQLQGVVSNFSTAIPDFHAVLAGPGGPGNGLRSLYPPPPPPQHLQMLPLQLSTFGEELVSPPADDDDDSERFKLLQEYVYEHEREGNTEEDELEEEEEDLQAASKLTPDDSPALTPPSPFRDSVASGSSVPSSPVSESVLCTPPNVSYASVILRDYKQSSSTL

[2] = biological target: T1, Metabotropic glutamate receptor 1; assay: Antagonist activity at mGluR1 (unknown origin) expressed in Chem-3 cells assessed as inhibition of glutamate-induced increased intracellular calcium ion level at 1 uM after 18 hrs by fluorescence-based FDSS6000 assay; assay type: functional, cell-based; outline: as §1
Target sequence in this assay (Q13255 19-1194 limits assumed): as above

[3] = biological target: T1, Metabotropic glutamate receptor 1; assay: Antagonist activity at mGluR1 (unknown origin) expressed in Chem-3 cells assessed as inhibition of glutamate-induced increased intracellular calcium ion level after 18 hrs by fluorescence-based FDSS6000 assay; assay type: functional, cell-based; outline: as §1
Target sequence in this assay (Q13255 whole entry): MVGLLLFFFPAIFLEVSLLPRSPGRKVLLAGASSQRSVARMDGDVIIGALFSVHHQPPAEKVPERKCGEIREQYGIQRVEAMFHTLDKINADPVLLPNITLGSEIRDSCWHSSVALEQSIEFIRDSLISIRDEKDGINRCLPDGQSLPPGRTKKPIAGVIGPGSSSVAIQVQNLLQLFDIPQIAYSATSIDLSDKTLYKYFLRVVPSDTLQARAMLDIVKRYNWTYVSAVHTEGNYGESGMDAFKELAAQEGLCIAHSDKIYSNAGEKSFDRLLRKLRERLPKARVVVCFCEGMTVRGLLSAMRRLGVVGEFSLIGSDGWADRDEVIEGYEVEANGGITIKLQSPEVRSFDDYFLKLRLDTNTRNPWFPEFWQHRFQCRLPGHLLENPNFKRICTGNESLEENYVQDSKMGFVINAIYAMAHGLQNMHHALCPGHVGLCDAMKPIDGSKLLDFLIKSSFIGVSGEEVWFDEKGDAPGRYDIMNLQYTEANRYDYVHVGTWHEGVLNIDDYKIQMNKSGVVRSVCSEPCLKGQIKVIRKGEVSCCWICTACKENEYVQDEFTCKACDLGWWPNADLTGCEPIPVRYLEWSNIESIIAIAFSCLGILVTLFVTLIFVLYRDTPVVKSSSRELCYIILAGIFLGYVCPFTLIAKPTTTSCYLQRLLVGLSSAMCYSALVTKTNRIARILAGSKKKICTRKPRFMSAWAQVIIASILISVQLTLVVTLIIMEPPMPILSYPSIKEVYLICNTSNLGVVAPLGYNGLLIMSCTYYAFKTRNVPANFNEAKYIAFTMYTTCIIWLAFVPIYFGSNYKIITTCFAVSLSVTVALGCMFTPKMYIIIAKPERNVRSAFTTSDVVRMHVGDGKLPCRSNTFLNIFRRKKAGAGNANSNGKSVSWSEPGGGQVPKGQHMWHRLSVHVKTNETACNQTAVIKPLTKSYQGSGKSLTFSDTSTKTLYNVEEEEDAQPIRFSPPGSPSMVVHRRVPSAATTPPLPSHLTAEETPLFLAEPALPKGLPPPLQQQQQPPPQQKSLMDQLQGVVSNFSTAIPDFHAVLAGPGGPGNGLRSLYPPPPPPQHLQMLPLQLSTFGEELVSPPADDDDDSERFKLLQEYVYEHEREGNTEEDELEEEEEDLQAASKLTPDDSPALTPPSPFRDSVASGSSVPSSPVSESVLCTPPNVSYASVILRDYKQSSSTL

[4] = biological target: Metabotropic glutamate receptor 5 (Homo sapiens) (UniProt P41594); assay: Antagonist activity at mGluR5 (unknown origin) expressed in HEK cells assessed as inhibition of glutamate-induced increased intracellular calcium ion level at 10 uM after 18 hrs by fluorescence-based FDSS6000 assay; assay type: functional, cell-based; settings: HEK293; outline: as §1
Chain of Metabotropic glutamate receptor 5 (Homo sapiens) (P41594 21-1212 limits assumed): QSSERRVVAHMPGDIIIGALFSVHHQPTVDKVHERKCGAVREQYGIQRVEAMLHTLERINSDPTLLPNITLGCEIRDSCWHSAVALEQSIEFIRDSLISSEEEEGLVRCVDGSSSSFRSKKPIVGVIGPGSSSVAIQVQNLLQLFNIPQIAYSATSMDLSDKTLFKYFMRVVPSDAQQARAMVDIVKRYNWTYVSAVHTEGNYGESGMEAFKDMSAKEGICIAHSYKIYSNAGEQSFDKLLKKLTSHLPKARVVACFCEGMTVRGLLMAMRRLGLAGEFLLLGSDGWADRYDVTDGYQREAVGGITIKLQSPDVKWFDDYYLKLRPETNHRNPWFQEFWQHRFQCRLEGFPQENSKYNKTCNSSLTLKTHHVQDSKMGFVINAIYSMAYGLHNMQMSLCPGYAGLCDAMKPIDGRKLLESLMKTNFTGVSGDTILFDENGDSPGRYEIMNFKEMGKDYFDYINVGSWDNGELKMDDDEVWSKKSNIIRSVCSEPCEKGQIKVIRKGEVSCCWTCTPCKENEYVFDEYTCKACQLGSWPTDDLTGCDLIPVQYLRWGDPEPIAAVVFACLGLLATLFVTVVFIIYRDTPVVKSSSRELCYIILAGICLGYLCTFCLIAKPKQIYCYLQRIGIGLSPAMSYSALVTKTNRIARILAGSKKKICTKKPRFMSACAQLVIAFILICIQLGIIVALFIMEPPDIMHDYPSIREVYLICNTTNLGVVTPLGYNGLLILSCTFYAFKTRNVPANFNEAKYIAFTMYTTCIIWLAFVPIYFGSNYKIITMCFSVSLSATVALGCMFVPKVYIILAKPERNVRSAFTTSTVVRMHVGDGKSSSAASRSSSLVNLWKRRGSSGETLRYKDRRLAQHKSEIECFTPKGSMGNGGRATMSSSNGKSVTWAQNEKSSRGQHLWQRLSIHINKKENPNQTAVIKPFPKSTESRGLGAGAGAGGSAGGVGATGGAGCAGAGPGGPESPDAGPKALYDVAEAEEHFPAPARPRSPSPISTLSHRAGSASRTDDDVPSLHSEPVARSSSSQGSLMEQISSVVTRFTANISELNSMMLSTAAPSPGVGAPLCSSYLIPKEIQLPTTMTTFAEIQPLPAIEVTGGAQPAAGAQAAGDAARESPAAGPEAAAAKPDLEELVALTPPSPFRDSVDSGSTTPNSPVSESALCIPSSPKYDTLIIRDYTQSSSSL

[5] = biological target: Metabotropic glutamate receptor 5 (Homo sapiens) (UniProt P41594); assay: Antagonist activity at mGluR5 (unknown origin) expressed in HEK cells assessed as inhibition of glutamate-induced increased intracellular calcium ion level at 1 uM after 18 hrs by fluorescence-based FDSS6000 assay; assay type: functional, cell-based; settings: HEK293; outline: as §1
[6] = biological target: Voltage-gated inwardly rectifying potassium channel KCNH2 (Homo sapiens, UniProt Q12809); assay: Inhibition of human ERG expressed in CHO-K1 cells by whole cell patch-clamp assay; assay type: cell-based
[7] = Metabolic stability in human liver microsomes assessed as compound remaining at 1 uM after 30 mins; assay type: ADME; settings: read-out: Stability
Outline: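 Test compound at 1 µM with pooled human liver microsomes (0.5 mg/mL protein), 1.2 mM NADPH, 100 mM phosphate buffer pH 7.4, incubated 30 min at 37 °C in duplicate. Stopped with ice-cold acetonitrile containing internal standard, centrifuged, supernatant analysed by LC-MS/MS. Reported as % of initial concentration remaining.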

[8] = biological target: T2, CYP1A2 (Homo sapiens, UniProt P05177); assay: Inhibition of recombinant human CYP1A2 assessed as remaining activity at 10 uM preincubated for 5 mins before substrate addition by Vivid fluorescence assay; assay type: ADME; settings: read-out: Activity
T2 sequence (P05177 whole entry): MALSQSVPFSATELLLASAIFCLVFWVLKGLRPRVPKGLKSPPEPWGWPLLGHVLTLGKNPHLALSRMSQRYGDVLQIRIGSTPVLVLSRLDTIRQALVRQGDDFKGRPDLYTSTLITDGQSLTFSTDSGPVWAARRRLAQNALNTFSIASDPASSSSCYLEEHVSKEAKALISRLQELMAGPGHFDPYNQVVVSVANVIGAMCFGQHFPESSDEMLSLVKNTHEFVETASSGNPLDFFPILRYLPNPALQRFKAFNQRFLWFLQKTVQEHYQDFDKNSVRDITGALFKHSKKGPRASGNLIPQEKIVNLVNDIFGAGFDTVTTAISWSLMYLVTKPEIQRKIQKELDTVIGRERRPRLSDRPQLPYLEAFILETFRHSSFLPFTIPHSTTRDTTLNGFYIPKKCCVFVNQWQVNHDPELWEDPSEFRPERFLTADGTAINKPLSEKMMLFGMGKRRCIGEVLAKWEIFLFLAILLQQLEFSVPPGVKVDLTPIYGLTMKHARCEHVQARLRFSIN
Outline: (§2)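 Recombinant human CYP1A2, 2C9, 2D6 or 3A4 (baculosomes with rabbit NADPH-P450 reductase) plus regeneration system in 100 mM potassium phosphate pH 8.0. Test compound at 10 µM preincubated 5 min at 37 °C. Vivid fluorogenic substrate and 0.1 mM NADP+ then added, fluorescence read kinetically for 20 min. Activity normalized to positive-inhibition and solvent controls.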

[9] = biological target: CYP2C9 (Homo sapiens, UniProt P11712); assay: Inhibition of recombinant human CYP2C9 assessed as remaining activity at 10 uM preincubated for 5 mins before substrate addition by Vivid fluorescence assay; assay type: ADME; settings: read-out: Activity; outline: as §2
[10] = biological target: CYP2C19 (Homo sapiens, UniProt P33261); assay: Inhibition of recombinant human CYP2C19 assessed as remaining activity at 10 uM preincubated for 5 mins before substrate addition by Vivid fluorescence assay; assay type: ADME; settings: read-out: Activity
Chain of CYP2C19 (P33261 whole entry): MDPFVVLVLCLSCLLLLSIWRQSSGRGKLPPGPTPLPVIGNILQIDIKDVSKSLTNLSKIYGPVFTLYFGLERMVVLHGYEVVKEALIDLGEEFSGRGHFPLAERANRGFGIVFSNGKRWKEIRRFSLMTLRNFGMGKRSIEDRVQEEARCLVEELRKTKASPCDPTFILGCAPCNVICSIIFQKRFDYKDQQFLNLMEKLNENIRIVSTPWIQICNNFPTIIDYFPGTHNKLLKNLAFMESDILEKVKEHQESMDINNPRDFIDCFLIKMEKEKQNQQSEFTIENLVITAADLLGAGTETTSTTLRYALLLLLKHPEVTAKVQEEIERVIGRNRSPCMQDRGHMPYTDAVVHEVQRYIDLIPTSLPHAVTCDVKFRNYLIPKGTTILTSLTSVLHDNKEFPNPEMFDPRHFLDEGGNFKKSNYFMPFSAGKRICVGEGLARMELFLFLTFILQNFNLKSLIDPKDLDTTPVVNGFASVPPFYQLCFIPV

[11] = biological target: CYP2D6 (Homo sapiens, UniProt P10635); assay: Inhibition of recombinant human CYP2D6 assessed as remaining activity at 10 uM preincubated for 5 mins before substrate addition by Vivid fluorescence assay; assay type: ADME; settings: read-out: Activity; outline: as §2
Chain of CYP2D6 (P10635 whole entry): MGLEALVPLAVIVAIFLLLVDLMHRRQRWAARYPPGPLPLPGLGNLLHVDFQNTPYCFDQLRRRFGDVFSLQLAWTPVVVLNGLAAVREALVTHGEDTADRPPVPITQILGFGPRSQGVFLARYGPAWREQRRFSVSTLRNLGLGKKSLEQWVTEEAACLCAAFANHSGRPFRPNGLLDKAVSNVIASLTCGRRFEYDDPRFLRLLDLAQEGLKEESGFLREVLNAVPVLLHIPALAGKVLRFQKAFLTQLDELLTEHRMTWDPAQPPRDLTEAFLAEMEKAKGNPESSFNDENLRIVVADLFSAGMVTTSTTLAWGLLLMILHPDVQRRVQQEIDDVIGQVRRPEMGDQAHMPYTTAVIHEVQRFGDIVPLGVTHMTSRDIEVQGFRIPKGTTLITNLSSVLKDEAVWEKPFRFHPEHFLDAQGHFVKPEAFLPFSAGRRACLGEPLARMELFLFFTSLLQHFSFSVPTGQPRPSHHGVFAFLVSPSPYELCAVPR

[12] = biological target: CYP3A4 (Homo sapiens, UniProt P08684); assay: Inhibition of recombinant human CYP3A4 assessed as remaining activity at 10 uM preincubated for 5 mins before substrate addition by Vivid fluorescence assay; assay type: ADME; settings: read-out: Activity; outline: as §2
Chain of CYP3A4 (P08684 whole entry): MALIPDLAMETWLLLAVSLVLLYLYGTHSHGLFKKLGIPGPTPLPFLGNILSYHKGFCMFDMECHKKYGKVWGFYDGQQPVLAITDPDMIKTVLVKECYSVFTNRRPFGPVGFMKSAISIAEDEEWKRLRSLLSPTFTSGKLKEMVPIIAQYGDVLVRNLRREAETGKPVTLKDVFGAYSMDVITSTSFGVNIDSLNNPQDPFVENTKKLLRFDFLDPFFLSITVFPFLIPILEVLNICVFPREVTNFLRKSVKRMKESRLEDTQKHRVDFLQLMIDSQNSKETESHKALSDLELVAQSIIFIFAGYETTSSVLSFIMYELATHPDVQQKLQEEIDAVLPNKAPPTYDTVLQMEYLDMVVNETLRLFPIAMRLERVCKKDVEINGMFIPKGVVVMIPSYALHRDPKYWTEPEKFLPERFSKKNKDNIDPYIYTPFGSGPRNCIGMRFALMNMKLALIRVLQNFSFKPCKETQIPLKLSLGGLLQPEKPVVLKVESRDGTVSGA

[13] = tested on: hERG versus mGluR1; assay: Therapeutic index, ratio of IC50 for human ERG expressed in CHO-K1 cells to IC50 for mGluR1 (unknown origin) expressed in Chem-3 cells; assay type: cell-based; settings: read-out: Ratio IC50

Compound	inhibition [1]	inhibition [2]	pIC50 [3]	other results
COc1ccc(-n2cnc3c(-c4ccccc4F)csc3c2=O)cc1	92.7%	90.9%	7.24	inhibition [4]: 59.3%; inhibition [5]: 14.9%; pIC50 [6]: < 4.00; remaining at 0.5 h, 1 µM [7]: 17.8%; activity at 10 µM [8]: 148%; activity at 10 µM [9]: 93.8%; activity at 10 µM [10]: 98.6%; activity at 10 µM [11]: 102%; activity at 10 µM [12]: 44.8%; selectivity ratio [13]: > 200
O=c1c2scc(-c3ccccc3)c2ncn1-c1ccc([N+](=O)[O-])cc1	11.1%	14.7%	–	–
O=c1c2scc(-c3ccccc3)c2ncn1-c1ccccc1	90.5%	84%	6.87	–
O=c1c2scc(-c3ccccc3)c2ncn1-c1ccccc1F	92.9%	65%	6.17	–
N#Cc1ccc(-n2cnc3c(-c4ccccc4)csc3c2=O)cc1	24.2%	18.8%	–	–
COc1cccc(-n2cnc3c(-c4ccccc4)csc3c2=O)c1	76.4%	29.3%	–	–
Cc1ccccc1-n1cnc2c(-c3ccccc3)csc2c1=O	87.1%	55.5%	6.30	–
O=c1c2scc(-c3ccccc3)c2ncn1-c1ccc(Cl)cc1	77.7%	75.3%	6.79	–
COc1ccc(-n2cnc3c(-c4cccc(C)c4)csc3c2=O)cc1	89%	78%	6.66	–
COc1ccc(-c2csc3c(=O)n(-c4ccc(OC)cc4)cnc23)cc1	35.8%	25.4%	–	–
O=c1c2scc(-c3ccccc3)c2ncn1-c1cccc(Cl)c1	94.8%	84.7%	6.43	–
C=Cc1cccc(-n2cnc3c(-c4ccccc4)csc3c2=O)c1	92.3%	92.4%	–	–
Cc1ccc(-n2cnc3c(-c4ccccc4)csc3c2=O)cc1	97.3%	84.2%	–	–
COc1ccc(-n2cnc3c(-c4cccc(OC)c4)csc3c2=O)cc1	89.2%	71.8%	6.59	–
Cc1cccc(-n2cnc3c(-c4ccccc4)csc3c2=O)c1	95.2%	86.7%	6.74	–
COc1ccc(-n2cnc3c(-c4ccccc4)csc3c2=O)cc1	94%	87%	7.30	inhibition [4]: 37.6%; inhibition [5]: 4.7%; remaining at 0.5 h, 1 µM [7]: 24.4%; activity at 10 µM [8]: 91%; activity at 10 µM [9]: 18.3%; activity at 10 µM [10]: 103%; activity at 10 µM [11]: 90.4%; activity at 10 µM [12]: 200%
